In brackets after ≈: the same amount, converted by molar mass.
Assays:
Assay type in all cases: functional
Streptococcus pneumoniae [1] = test: Potency index, ratio of clarithromycin MIC to test compound MIC for erythromycin-resistant Streptococcus pneumoniae B1 expressing ermB gene
Streptococcus pneumoniae [2] = test: Potency index, ratio of azithromycin MIC to test compound MIC for erythromycin-resistant Streptococcus pneumoniae AB11 expressing ermB/mefA genes
Streptococcus pneumoniae [3] = test: Potency index, ratio of azithromycin MIC to test compound MIC for erythromycin-resistant Streptococcus pneumoniae A22072 expressing mefA gene
Streptococcus pneumoniae [4] = test: Antibacterial activity against erythromycin-resistant Streptococcus pneumoniae B1 expressing ermB gene by broth microdilution method
Procedure, shortened: (§1)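 Broth microdilution per NCCL recommendation, read as minimal inhibitory concentration, run alongside azithromycin and clarithromycin references. Strains: S. pneumoniae B1 (erythromycin-resistant, ermB), A22072 (erythromycin-resistant, mefA), AB11 (erythromycin-resistant, erm and mef); S. aureus ATCC29213 ([…]); S. epidermidis clinical isolate (penicillin-resistant, not characterized).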

[5] = tested on: Staphylococcus epidermidis; test: Antibacterial activity against penicillin-resistant Staphylococcus epidermidis clinical isolate by broth microdilution method; procedure, shortened: as §1
Streptococcus pneumoniae [6] = test: Potency index, ratio of clarithromycin MIC to test compound MIC for erythromycin-resistant Streptococcus pneumoniae A22072 expressing mefA gene
Streptococcus pyogenes [7] = test: Antibacterial activity against erythromycin-resistant Streptococcus pyogenes R1 clinical isolate by broth microdilution method
Escherichia coli = test: Antibacterial activity against penicillin-susceptible Escherichia coli ATCC 25922 by broth microdilution method
Procedure, shortened: (§2)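 MICs were determined in vitro by broth microdilution following the NCCL-recommended method. Azithromycin and clarithromycin were run alongside as reference antibiotics on the same strain panel.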

Streptococcus pneumoniae [8] = test: Potency index, ratio of clarithromycin MIC to test compound MIC for erythromycin-resistant Streptococcus pneumoniae AB11 expressing ermB/mefA genes
Streptococcus pneumoniae [9] = test: Potency index, ratio of azithromycin MIC to test compound MIC for erythromycin-resistant Streptococcus pneumoniae B1 expressing ermB gene
Staphylococcus aureus [10] = test: Antibacterial activity against […] Staphylococcus aureus ATCC 29213 by broth microdilution method; procedure, shortened: as §1
Staphylococcus aureus [11] = test: Antibacterial activity against erythromycin-susceptible Staphylococcus aureus ATCC 25923 by broth microdilution method; procedure, shortened: as §2
Streptococcus pyogenes [12] = test: Antibacterial activity against erythromycin-susceptible Streptococcus pyogenes clinical isolate by broth microdilution method; procedure, shortened: as §2
Pseudomonas aeruginosa = test: Antibacterial activity against penicillin-susceptible Pseudomonas aeruginosa ATCC 27853 by broth microdilution method; procedure, shortened: as §2
Bacillus subtilis [13] = test: Antibacterial activity against erythromycin/penicillin-susceptible Bacillus subtilis ATCC 9372 by broth microdilution method; procedure, shortened: as §2
Streptococcus pneumoniae [14] = test: Antibacterial activity against erythromycin-resistant Streptococcus pneumoniae A22072 expressing mefA gene by broth microdilution method; procedure, shortened: as §1
Streptococcus pneumoniae [15] = test: Antibacterial activity against erythromycin-resistant Streptococcus pneumoniae AB11 expressing ermB/mefA genes by broth microdilution method; procedure, shortened: as §1
Streptococcus pyogenes [16] = test: Potency index, ratio of azithromycin MIC to test compound MIC for erythromycin-resistant Streptococcus pyogenes R1 clinical isolate
Streptococcus pyogenes [17] = test: Potency index, ratio of clarithromycin MIC to test compound MIC for erythromycin-resistant Streptococcus pyogenes R1 clinical isolate
[18] = tested on: Staphylococcus epidermidis; test: Potency index, ratio of azithromycin MIC to test compound MIC for penicillin-resistant Staphylococcus epidermidis clinical isolate
Bacillus subtilis [19] = test: Potency index, ratio of azithromycin MIC to test compound MIC for erythromycin/penicillin-susceptible Bacillus subtilis ATCC 9372

| SMILES | Ratio (Streptococcus pneumoniae [1]) | Ratio (Streptococcus pneumoniae [2]) | Ratio (Streptococcus pneumoniae [3]) | MIC (Streptococcus pneumoniae [4]) [mg/L] | MIC [5] [mg/L] | Ratio (Streptococcus pneumoniae [6]) | MIC (Streptococcus pyogenes [7]) [mg/L] | MIC (Escherichia coli) [mg/L] | Ratio (Streptococcus pneumoniae [8]) | Ratio (Streptococcus pneumoniae [9]) | MIC (Staphylococcus aureus [10]) [mg/L] | MIC (Staphylococcus aureus [11]) [mg/L] | MIC (Streptococcus pyogenes [12]) [mg/L] | MIC (Pseudomonas aeruginosa) [mg/L] | MIC (Bacillus subtilis [13]) [mg/L] | MIC (Streptococcus pneumoniae [14]) [mg/L] | MIC (Streptococcus pneumoniae [15]) [mg/L] | Ratio (Streptococcus pyogenes [16]) | Ratio (Streptococcus pyogenes [17]) | also measured |
| --- | --- | --- | --- | --- | --- | --- | --- | --- | --- | --- | --- | --- | --- | --- | --- | --- | --- | --- | --- | --- |
| CC[C@H]1OC(=O)[C@H](C)[C@@H](OC(=O)Nc2ccccc2C)[C@H](C)[C@@H](O[C@@H]2O[C@H](C)C[C@H](N(C)C)[C@H]2O)[C@](C)(O)C[C@@H](C)CN(C)[C@H](C)[C@@H](OC(=O)NCc2ccccc2)[C@]1(C)O | 8 - 256 | 8 - 256 | 16 | 32 (≈ 37.3 µM) | 0.25 (≈ 0.292 µM) | 8 - 256 | 128 (≈ 149 µM) | 64 (≈ 74.7 µM) | 8 - 256 | 8 - 256 | 32 (≈ 37.3 µM) | 1 (≈ 1.17 µM) | 0.03 (≈ 0.035 µM) | 64 (≈ 74.7 µM) | 2 (≈ 2.33 µM) | 0.25 (≈ 0.292 µM) | 2 (≈ 2.33 µM) |  |  |  |
| CC[C@H]1OC(=O)[C@H](C)[C@@H](OC(=O)Nc2cccc(C)c2)[C@H](C)[C@@H](O[C@@H]2O[C@H](C)C[C@H](N(C)C)[C@H]2O)[C@](C)(O)C[C@@H](C)CN(C)[C@H](C)[C@@H](OC(=O)NCc2ccccc2Cl)[C@]1(C)O | 8 - 256 | 8 - 256 | 8 | 8 (≈ 8.97 µM) | 0.25 (≈ 0.28 µM) | 8 - 256 | 32 (≈ 35.9 µM) | 64 (≈ 71.8 µM) | 8 - 256 | 8 - 256 | 64 (≈ 71.8 µM) | 2 (≈ 2.24 µM) | 0.03 (≈ 0.0336 µM) | 64 (≈ 71.8 µM) | 4 (≈ 4.49 µM) | 0.5 (≈ 0.561 µM) | 4 (≈ 4.49 µM) |  |  |  |
| CC[C@H]1OC(=O)[C@H](C)[C@@H](OC(=O)Nc2ccccc2)[C@H](C)[C@@H](O[C@@H]2O[C@H](C)C[C@H](N(C)C)[C@H]2O)[C@](C)(O)C[C@@H](C)CN(C)[C@H](C)[C@H]2OC(=O)O[C@@]21C | 16 |  |  | 16 (≈ 21.7 µM) | 4 (≈ 5.44 µM) |  | 8 (≈ 10.9 µM) | 128 (≈ 174 µM) |  | 16 | 128 (≈ 174 µM) | 2 (≈ 2.72 µM) | 0.25 (≈ 0.34 µM) | 128 (≈ 174 µM) | 4 (≈ 5.44 µM) | 16 (≈ 21.7 µM) | 16 (≈ 21.7 µM) | 32 | 32 |  |
| CCCCCCNC(=O)O[C@@H]1[C@@H](C)N(C)C[C@H](C)C[C@@](C)(O)[C@H](O[C@@H]2O[C@H](C)C[C@H](N(C)C)[C@H]2O)[C@@H](C)[C@H](OC(=O)Nc2ccc(OC)cc2)[C@@H](C)C(=O)O[C@H](CC)[C@@]1(C)O | 256 | 256 | 8 - 256 | 1 (≈ 1.15 µM) | 0.125 (≈ 0.144 µM) | 8 - 256 | 32 (≈ 36.9 µM) | 128 (≈ 148 µM) | 128 | 256 | 128 (≈ 148 µM) | 8 (≈ 9.23 µM) | 1 (≈ 1.15 µM) | 128 (≈ 148 µM) | 0.5 (≈ 0.577 µM) | 8 (≈ 9.23 µM) | 1 (≈ 1.15 µM) |  |  | Ratio [18]: 2; Ratio (Bacillus subtilis [19]): 2 |
| CCCCCCNC(=O)O[C@H]1[C@H](C)[C@@H](O[C@@H]2O[C@H](C)C[C@H](N(C)C)[C@H]2OC(C)=O)[C@](C)(O)C[C@@H](C)CN(C)[C@H](C)[C@H]2OC(=O)O[C@]2(C)[C@@H](CC)OC(=O)[C@@H]1C |  |  |  | 64 (≈ 81.4 µM) | 16 (≈ 20.4 µM) |  | 32 (≈ 40.7 µM) | 128 (≈ 163 µM) |  |  | 32 (≈ 40.7 µM) | 16 (≈ 20.4 µM) | 4 (≈ 5.09 µM) | 128 (≈ 163 µM) | 8 (≈ 10.2 µM) | 64 (≈ 81.4 µM) | 16 (≈ 20.4 µM) | 8 | 8 |  |

Source: ChEMBL document CHEMBL3994579, “Synthesis and antibacterial activity of novel 3-O-descladinosylazithromycin derivatives” (2017)
